Data set [1] addresses T1, 5-hydroxytryptamine receptor 2C (Homo sapiens) (UniProt P28335).
T1 sequence (whole entry): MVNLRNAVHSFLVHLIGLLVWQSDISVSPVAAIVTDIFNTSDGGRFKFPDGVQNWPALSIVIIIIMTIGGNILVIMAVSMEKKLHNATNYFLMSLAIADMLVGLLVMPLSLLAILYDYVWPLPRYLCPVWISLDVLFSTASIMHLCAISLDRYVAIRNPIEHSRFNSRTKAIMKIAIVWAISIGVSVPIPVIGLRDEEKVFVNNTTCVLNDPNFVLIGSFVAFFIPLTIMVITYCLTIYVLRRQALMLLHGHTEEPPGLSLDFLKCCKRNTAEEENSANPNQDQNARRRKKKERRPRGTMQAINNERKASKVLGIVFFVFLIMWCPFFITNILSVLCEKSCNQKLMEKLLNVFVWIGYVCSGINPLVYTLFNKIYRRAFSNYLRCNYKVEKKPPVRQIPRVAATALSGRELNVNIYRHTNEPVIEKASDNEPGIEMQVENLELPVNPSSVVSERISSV
Kind of data set: Agonist activity at 5HT2C receptor (unknown origin) expressed in HEK293 cells co-expressing NFAT-RE at 10 uM after 6 to 12 hrs by Bright-Glo luciferase reporter gene assay. The data set is classed as cell-based. In a few lines: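 Primary screen at 5-HT2C in transiently co-transfected HEK293T (receptor plus NFAT-RE luciferase plasmids, 50,000 cells/well). Compounds tested in triplicate at a final 10 µM in HEPES-buffered HBSS pH 7.4 and incubated 6-12 h. Luminescence read within 5 min of Bright-Glo (1 mg/ml final). Signal normalized to the 5-HT maximal response.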
Background: In a reporter assay the amount or activity of a reporter protein is the signal.

The target of data set [2] is T1, 5-hydroxytryptamine receptor 2C (Homo sapiens). Kind of data set: Positive allosteric modulation of 5HT2C receptor (unknown origin) expressed in HEK293 cells co-expressing NFAT-RE assessed as increase in serotonin-induced reponse at 10 uM after 6 to 12 hrs by Bright-Glo luciferase reporter gene assay relative to serotonin. The class given is cell-based. In a few lines: (§1)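 Transiently co-transfected HEK293T cells expressing 5-HT2A, 5-HT2B or 5-HT2C with NFAT-RE luciferase, 50,000 cells/well. Test compound added first at 10 µM, 1 µM or 100 nM, in triplicate. A 5-HT concentration-response (10 µM to 0.01 nM) followed, then 6-12 h incubation. Bright-Glo luminescence was fitted by non-linear regression, with Emax normalized to 5-HT alone (100%). n=3-4.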

Data set [3] concerns Rattus norvegicus. Kind of data set: Induction of anorexia in Sprague-Dawley rat assessed as suppression of food intake at 2 pmol, icv measured after 3 to 6 hrs. The data set is classed as functional, organism-based. Put shortly: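 Adult SD rats (150-200 g) on a 12 h light/dark cycle at 22 °C, cannulated in the right ventricle. Rats were fasted 4 h with free access to water, then dosed i.c.v. with 2 pmol/rat (2 µL) in aCSF vehicle; lorcaserin 2 pmol/rat served as positive control. Weighed pellets were given 10 min later, and remaining food plus spillage was weighed at 3, 6 and 24 h; n=4.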

Data set [4] has as its target 5HT2B receptor (Homo sapiens, UniProt P41595). Kind of data set: Positive allosteric modulation of 5HT2B receptor (unknown origin) expressed in HEK293 cells co-expressing NFAT-RE assessed as increase in serotonin-induced reponse at 1 uM after 6 to 12 hrs by Bright-Glo luciferase reporter gene assay relative to serotonin. The data set is classed as cell-based. The settings on record: HEK293 cells expressing 5HT2B receptor and NFAT-RE reporter. In a few lines: as §1

The target in data set [5] is T2, 5-hydroxytryptamine receptor 2B (Homo sapiens, UniProt P41595). The data set can be described thus: Agonist activity at 5HT2B receptor (unknown origin) expressed in HEK293 cells co-expressing NFAT-RE after 6 to 12 hrs by Bright-Glo luciferase reporter gene assay. The data set is classed as cell-based. In a few lines:
(§2)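 HEK293T cells transiently co-transfected (PEI) with 0.1 µg/well receptor plasmid (5-HT2A, 5-HT2B or 5-HT2C) plus 0.1 µg/well NFAT-RE luciferase reporter, plated 50,000 cells/well 24 h before treatment. Compounds tested in triplicate from 10 µM down to 0.01 nM in HBSS/20 mM HEPES pH 7.4, incubated 6-12 h. Luminescence read within 5 min of Bright-Glo (1 mg/ml final). RLU fitted by non-linear regression; 5-HT Emax set to 100%.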

For data set [6], the target named is T1, 5-hydroxytryptamine receptor 2C (Homo sapiens). Kind of data set: Agonist activity at 5HT2C receptor (unknown origin) expressed in HEK293 cells co-expressing NFAT-RE after 6 to 12 hrs by Bright-Glo luciferase reporter gene assay. The class given is cell-based. Put shortly:
as §2

Data set [7] has as its target T3, 5-hydroxytryptamine receptor 2A (Homo sapiens, UniProt P28223). The data set can be described thus: Positive allosteric modulation of 5HT2A receptor (unknown origin) expressed in HEK293 cells co-expressing NFAT-RE assessed as increase in serotonin-induced reponse after 6 to 12 hrs by Bright-Glo luciferase reporter gene assay. The class given is cell-based. In a few lines:
as §1

In data set [8] the target is T2, 5-hydroxytryptamine receptor 2B. The data set can be described thus: Positive allosteric modulation of 5HT2B receptor (unknown origin) expressed in HEK293 cells co-expressing NFAT-RE assessed as increase in serotonin-induced reponse at 10 uM after 6 to 12 hrs by Bright-Glo luciferase reporter gene assay. The data set is classed as cell-based. Particulars: hek293, 10 µM. Put shortly:
as §1

Data set [9] addresses 5HT2A receptor (Homo sapiens, UniProt P28223). Kind of data set: Positive allosteric modulation of 5HT2A receptor (unknown origin) expressed in HEK293 cells co-expressing NFAT-RE assessed as increase in serotonin-induced reponse at 1 uM after 6 to 12 hrs by Bright-Glo luciferase reporter gene assay relative to serotonin. The settings on record: HEK293 cells expressing 5HT2A receptor and NFAT-RE reporter. The class given is cell-based. Put shortly: as §1

Data set [10] deals with T3, 5-hydroxytryptamine receptor 2A. The data set can be described thus: Agonist activity at 5HT2A receptor (unknown origin) expressed in HEK293 cells co-expressing NFAT-RE after 6 to 12 hrs by Bright-Glo luciferase reporter gene assay. The data set is classed as cell-based. In a few lines:
as §2

The target of data set [11] is T1, 5-hydroxytryptamine receptor 2C (Homo sapiens). The data set can be described thus: Positive allosteric modulation of 5HT2C receptor (unknown origin) expressed in HEK293 cells co-expressing NFAT-RE assessed as increase in serotonin-induced reponse at 1 uM after 6 to 12 hrs by Bright-Glo luciferase reporter gene assay relative to serotonin. The class given is cell-based. In a few lines: as §1

The target in data set [12] is T4, 5-hydroxytryptamine receptor 2C (Homo sapiens, UniProt P28335).
T4 sequence (P28335 whole entry): T1 sequence (whole entry)
The data set can be described thus: Positive allosteric modulation of 5HT2C receptor (unknown origin) expressed in HEK293 cells co-expressing NFAT-RE assessed as increase in serotonin-induced reponse after 6 to 12 hrs by Bright-Glo luciferase reporter gene assay. The data set is classed as cell-based. In a few lines: as §1

In data set [13] the target is T2, 5-hydroxytryptamine receptor 2B. Kind of data set: Positive allosteric modulation of 5HT2B receptor (unknown origin) expressed in HEK293 cells co-expressing NFAT-RE assessed as increase in serotonin-induced reponse after 6 to 12 hrs by Bright-Glo luciferase reporter gene assay. The class given is cell-based. In a few lines:
as §1

Activity calls are given as the source filed them. The rule behind the calls is not given here.

T2 sequence (P41595 whole entry): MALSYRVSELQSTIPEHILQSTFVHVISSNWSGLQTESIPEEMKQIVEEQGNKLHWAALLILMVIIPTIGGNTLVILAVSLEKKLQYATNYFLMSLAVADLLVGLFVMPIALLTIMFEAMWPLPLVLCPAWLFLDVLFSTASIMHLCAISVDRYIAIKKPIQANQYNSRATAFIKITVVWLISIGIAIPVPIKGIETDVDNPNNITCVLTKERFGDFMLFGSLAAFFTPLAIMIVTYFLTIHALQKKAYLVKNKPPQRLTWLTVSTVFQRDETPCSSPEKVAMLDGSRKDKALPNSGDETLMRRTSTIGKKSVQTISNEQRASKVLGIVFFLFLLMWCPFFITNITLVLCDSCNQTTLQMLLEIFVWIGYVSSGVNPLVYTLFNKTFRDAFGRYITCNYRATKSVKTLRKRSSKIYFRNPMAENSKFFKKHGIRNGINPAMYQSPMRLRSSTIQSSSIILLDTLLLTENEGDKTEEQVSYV
T3 sequence (P28223 whole entry): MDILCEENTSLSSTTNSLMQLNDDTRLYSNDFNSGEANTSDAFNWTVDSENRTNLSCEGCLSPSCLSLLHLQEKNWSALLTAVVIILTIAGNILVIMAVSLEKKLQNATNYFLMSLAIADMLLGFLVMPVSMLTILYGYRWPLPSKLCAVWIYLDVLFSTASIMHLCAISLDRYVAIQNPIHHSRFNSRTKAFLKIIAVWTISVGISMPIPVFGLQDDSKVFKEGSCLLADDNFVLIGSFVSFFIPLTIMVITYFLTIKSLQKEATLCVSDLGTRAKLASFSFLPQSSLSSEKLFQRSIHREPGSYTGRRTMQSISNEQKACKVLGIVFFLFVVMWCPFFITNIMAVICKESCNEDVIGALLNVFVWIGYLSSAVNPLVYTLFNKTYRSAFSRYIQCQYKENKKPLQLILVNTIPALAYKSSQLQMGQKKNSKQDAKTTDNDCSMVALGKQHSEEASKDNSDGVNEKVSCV
5HT2B receptor, sequence (P41595 whole entry): as the sequence (P41595 whole entry) above
5HT2A receptor, sequence (P28223 whole entry): as the sequence (P28223 whole entry) above

In the case of `O=C(c1ccc(OCc2ccccc2)cc1)C1CC1`, in [1], the outcome was inactive.

With `COc1cc(C(=O)OCc2cn(C(c3ccc(OCc4ccccc4)cc3)C3CC3)nn2)cc(OC)c1OC` (stereo unspecified), the outcome in data set [1] was inactive.

Consider `Cc1ccc(S(=O)(=O)NCc2cn(C(c3ccc(OCc4ccccc4)cc3)C3CC3)nn2)cc1` (stereo unspecified), for which the result in data set [1] was inactive.

`C=CCN1CCN(c2ccc(C(=O)C3CC3)cc2)CC1`: the outcome in data set [2] and in data set [1] was inactive.

For the compound `O=C(c1ccc(Nc2nc3ccc(F)cc3s2)cc1)C1CC1`, the result in [2] and in data set [1] was inactive.

Turning to `O=C(c1ccc(Nc2nc3ccccc3s2)cc1)C1CC1`, the outcome in data set [2] and in data set [1] was inactive.

Regarding `C[C@H]1CNCCc2ccc(Cl)cc21`, the result in [3] was Active.

Regarding `O=C(c1ccc(-n2nnc3ccccc32)cc1)C1CC1`, the outcome in data set [2] and in [1] was inactive.

As to `O=C(c1ccc(N2CCN(Cc3ccc4c(c3)OCO4)CC2)cc1)C1CC1`, the outcome in [2] and in data set [1] was inactive.

For `Nc1ncnc2c1ncn2-c1ccc(C(O)C2CC2)cc1` (stereo unspecified), the outcome in data set [2] and in data set [1] was inactive.

For the compound `O=C(c1ccc(N2CCN(C(c3ccccc3)c3ccccc3)CC2)cc1)C1CC1`, the result in data set [2] and in data set [1] was inactive.

`OCc1cn(C(c2ccc(OCc3ccccc3)cc2)C2CC2)nn1` (stereo unspecified): the result in data set [1] was inactive.

Regarding `c1ccc(COc2ccc(C(C3CC3)n3cc(-c4ccccc4)nn3)cc2)cc1` (stereo unspecified), the outcome in [1] was inactive.

In the case of `CCOc1ccc2nc(Nc3ccc(C(=O)C4CC4)cc3)sc2c1`, the result in data set [2] and in data set [1] was inactive.

In the case of `CC1(C)O[C@@H]2O[C@H]([C@H]3COC(C)(C)O3)[C@@H](OCc3cn(C(c4ccc(OCc5ccccc5)cc4)C4CC4)nn3)[C@H]2O1` (stereo partly specified), in data set [1], the result was inactive.

With `Cc1nc2ccccc2n1-c1ccc(C(O)C2CC2)cc1` (stereo unspecified), the outcome in data set [2] and in data set [1] was inactive.

Consider `Cc1cccc2sc(Nc3ccc(C(=O)C4CC4)cc3)nc12`, for which the outcome in [2] and in [1] was inactive.

As to `Cc1nc2ccccc2n1-c1ccc(C(=O)C2CC2)cc1`, the outcome in [2] and in [1] was inactive.

As to `O=C(c1ccc(NCCN2CCN(c3ccc(C(=O)C4CC4)cc3)CC2)cc1)C1CC1`, the result in data set [1] was inactive.

For the compound `O=C(c1ccc(-n2cnc3c(NCc4ccccc4)ncnc32)cc1)C1CC1`, the result in data set [2] and in data set [1] was inactive.

Turning to `CCCCCc1cn(C(c2ccc(OCc3ccccc3)cc2)C2CC2)nn1` (stereo unspecified), the outcome in data set [1] was inactive.

On to `O=S(=O)(NCc1cn(C(c2ccc(OCc3ccccc3)cc2)C2CC2)nn1)c1ccc(F)cc1` (stereo unspecified), for which the outcome in data set [1] was inactive.

As for `OCCCCc1cn(C(c2ccc(OCc3ccccc3)cc2)C2CC2)nn1` (stereo unspecified), in [1], the outcome was inactive.

With `O=C(c1ccc(-n2ccnc2)cc1)C1CC1`, the maximal effect (Emax) at 1 µM in data set [4] worked out at 119%; in data set [9], 96%. Further, the Activity entry in data set [5] was “Not Active”; in data set [8] it was “Active”; in data set [10], “Not Active”. The outcome in [2] was Active. Also, the result in data set [6] and in data set [1] was inactive. Moreover, the figures for the EC50 in data set [7], in data set [12] and in data set [13] were 50.1 nM, 4.27 nM and 1.26 nM, respectively. Also, the maximal effect (Emax) in [11] amounted to 143%.

On to `O=C(c1ccc(-n2cnc3ccccc32)cc1)C1CC1`, for which the outcome in [2] and in data set [1] was inactive.

Turning to `Nc1cccc2ncn(-c3ccc(C(=O)C4CC4)cc3)c12`, the result in data set [2] and in data set [1] was inactive.

For the compound `O=C(c1ccc(NCCCn2ccnc2)cc1)C1CC1`, the outcome in data set [2] was inactive.

`O=[N+]([O-])c1cn(-c2ccc(C(O)C3CC3)cc2)cn1` (stereo unspecified): the result in data set [2] and in [1] was inactive.

As for `OC(c1ccc(-n2cnc3c(NCc4ccccc4)ncnc32)cc1)C1CC1` (stereo unspecified), the result in [2] and in data set [1] was inactive.

For the compound `O=C(c1ccc(Nc2nc3ccccc3[nH]2)cc1)C1CC1`, the result in data set [2] and in data set [1] was inactive.

Consider `OC(c1ccc(-n2ccnc2)cc1)C1CC1` (stereo unspecified), for which the outcome in [2] and in data set [1] was inactive.

For `OC(c1ccc(-n2cnc3ccccc32)cc1)C1CC1` (stereo unspecified), the result in [2] and in data set [1] was inactive.

As to `O=C(c1ccc(-n2cnc([N+](=O)[O-])c2)cc1)C1CC1`, the results for the Emax at 1 µM in [4] and in data set [9] were 123% and 100%, respectively. Besides, the Activity entry in [5] was “Not Active”; in [8], “Active”; in data set [10], “Not Active”. The result in data set [2] was Active. For the same compound, the result in data set [6] and in data set [1] was inactive. Also, the EC50 in data set [7] was 45.7 nM; in data set [12], 4.17 nM; in data set [13] it was 1.26 nM. Further, in [11], the Emax came to 140%.

Take `Nc1ncnc2c1ncn2-c1ccc(C(=O)C2CC2)cc1`: the result in [2] and in data set [1] was inactive.

As a reminder, the Emax is the maximal effect, on the per cent scale that the assay sets. A word on the EC50: it is the concentration giving half of the maximal effect.

(Values after ChEMBL document CHEMBL4422637, “Identification of dual role of piperazine-linked phenyl cyclopropyl methanone as positive allosteric modulator of 5-HT2C and negative allosteric modulator of 5-HT2B receptors” (Eur J Med Chem, 2019).)
